Each block holds one molecule with its values, some of them ahead of it.
Experiments:
Tsg101 UEV domain = target: T1, Tsg101 UEV domain (Homo sapiens, UniProt Q99816); experiment: BIAcore biosensor binding of Tsg101 UEV to immobilized GST–peptide fusions; conditions: relative to HIV-1 PTAP peptide
T1 sequence (Q99816 2-145 limits assumed): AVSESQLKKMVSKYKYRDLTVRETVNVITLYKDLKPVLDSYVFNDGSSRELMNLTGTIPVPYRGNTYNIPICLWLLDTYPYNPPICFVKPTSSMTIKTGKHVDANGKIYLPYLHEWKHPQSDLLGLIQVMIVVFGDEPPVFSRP
Summary of the method: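 Purified recombinant Tsg101 UEV domain was flowed over immobilized GST fusions of 10-amino-acid peptides spanning the central P(S/T)AP motifs of HIV-1 NL4–3 Gag, Tsg101 and Hrs. A mutant Gag PTAP peptide served as negative control. Binding was recorded at a range of UEV concentrations, and binding isotherms were plotted against concentration.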

[1] = target: GST fusion of a 10-amino acid peptide spanning the PTAP motif of human Tsg101 (human); experiment: SPR
[2] = target: GST fusion of a 10-amino acid peptide spanning the PTAP motif of HIV-1 NL4-3 Gag (HIV-1 NL4-3); experiment: SPR
[3] = target: GST fusion of a 10-amino acid peptide spanning the PSAP motif of human Hrs (human); experiment: SPR
[4] = target: T2, Tsg101–Gal4p binding domain fusion, full-length wild-type Tsg101 (human, UniProt Q99816 1-390); experiment: two-hybrid
T2 sequence (looked up): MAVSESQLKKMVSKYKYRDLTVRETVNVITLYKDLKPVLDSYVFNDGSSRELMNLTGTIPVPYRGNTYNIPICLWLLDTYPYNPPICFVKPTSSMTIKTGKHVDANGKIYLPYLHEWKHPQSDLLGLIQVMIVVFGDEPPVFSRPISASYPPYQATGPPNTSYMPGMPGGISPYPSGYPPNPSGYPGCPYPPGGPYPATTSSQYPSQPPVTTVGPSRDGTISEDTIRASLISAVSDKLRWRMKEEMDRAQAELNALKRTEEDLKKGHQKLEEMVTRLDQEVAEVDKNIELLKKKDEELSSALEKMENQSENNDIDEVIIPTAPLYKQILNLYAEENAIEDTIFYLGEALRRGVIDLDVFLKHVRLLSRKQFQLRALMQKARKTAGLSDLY

- binding affinity weaker than Tsg101 UEV binding to the HIV-1 PTAP peptide (Tsg101 UEV domain): sevenfold
Molecule: SPTPSAPVPL [Hrs SPTPSAPVPL]

Molecule: Tsg101 UEV domain (NH2-terminal ubiquitin E2 variant domain of Tsg101) (from UniProt Q99816 2-145) (domain or fragment)
- fold weaker binding affinity than for the HIV-1 PTAP peptide [1]: 4 fold
- Kd [2]: 21 µM
- fold weaker binding affinity than for the HIV-1 PTAP peptide [3]: 7 fold

- binding affinity weaker than Tsg101 UEV binding to the HIV-1 PTAP peptide (Tsg101 UEV domain): fourfold
Molecule: VIIPTAPLYK [Tsg101 VIIPTAPLYK]

- fold reduction of binding against wild-type Hrs [4]: ~2 fold
B1: Hrs^ΔPSAP, Gal4p activation domain fusion (alanine substitution of the Hrs 348PSAP351 sequence) (natural protein, human, UniProt O14964 1-777, looked up)
chain: MGRGSGTFERLLDKATSQLLLETDWESILQICDLIRQGDTQAKYAVNSIKKKVNDKNPHVALYALEVMESVVKNCGQTVHDEVANKQTMEELKDLLKRQVEVNVRNKILYLIQAWAHAFRNEPKYKVVQDTYQIMKVEGHVFPEFKESDAMFAAERAPDWVDAEECHRCRVQFGVMTRKHHCRACGQIFCGKCSSKYSTIPKFGIEKEVRVCEPCYEQLNRKAEGKATSTTELPPEYLTSPLSQQSQLPPKRDETALQEEEELQLALALSQSEAEEKERLRQKSTYTSYPKAEPMPSASSAPPASSLYSSPVNSSAPLAEDIDPELARYLNRNYWEKKQEEARKSPTAAAAVPLTEPAAQPGEGHAAPTNVVENPLPETDSQPIPPSGGPFSEPQFHNGESEESHEQFLKALQNAVTTFVNRMKSNHMRGRSITNDSAVLSLFQSINGMHPQLLELLNQLDERRLYYEGLQDKLAQIRDARGALSALREEHREKLRRAAEEAERQRQIQLAQKLEIMRQKKQEYLEVQRQLAIQRLQEQEKERQMRLEQQKQTVQMRAQMPAFPLPYAQLQAMPAAGGVLYQPSGPASFPSTFSPAGSVEGSPMHGVYMSQPAPAAGPYPSMPSTAADPSMVSAYMYPAGATGAQAAPQAQAGPTASPAYSSYQPTPTAGYQNVASQAPQSLPAISQPPQSSTMGYMGSQSVSMGYQPYNMQNLMTTLPSQDASLPPQQPYIAGQQPMYQQMAPSGGPPQQQPPVAQQPQAQGPPAQGSEAQLISFD

Reference: paper PMC2172688 (The Journal of Cell Biology, 2003)
